Experiment [1] has as its target T1, Adenosine receptor A3 (Homo sapiens, UniProt P0DMS8).
T1 sequence (P0DMS8 whole entry): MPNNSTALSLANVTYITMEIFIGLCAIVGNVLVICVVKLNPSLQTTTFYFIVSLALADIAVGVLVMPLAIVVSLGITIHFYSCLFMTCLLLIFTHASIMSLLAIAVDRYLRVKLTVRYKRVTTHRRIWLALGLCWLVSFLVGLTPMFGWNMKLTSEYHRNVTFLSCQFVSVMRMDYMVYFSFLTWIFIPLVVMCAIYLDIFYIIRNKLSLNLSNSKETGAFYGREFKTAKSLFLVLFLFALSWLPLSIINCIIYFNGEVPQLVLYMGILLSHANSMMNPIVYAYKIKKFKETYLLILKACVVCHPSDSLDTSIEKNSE
The experiment in a line: Displacement of [125I]AB-MECA from human cloned adenosine A3 receptor expressed in CHO cells. The experiment is classed as cell-based.

Experiment [2] concerns the target T2, Adenosine receptor A1 (Bos taurus, UniProt P28190).
T2 sequence (P28190 whole entry): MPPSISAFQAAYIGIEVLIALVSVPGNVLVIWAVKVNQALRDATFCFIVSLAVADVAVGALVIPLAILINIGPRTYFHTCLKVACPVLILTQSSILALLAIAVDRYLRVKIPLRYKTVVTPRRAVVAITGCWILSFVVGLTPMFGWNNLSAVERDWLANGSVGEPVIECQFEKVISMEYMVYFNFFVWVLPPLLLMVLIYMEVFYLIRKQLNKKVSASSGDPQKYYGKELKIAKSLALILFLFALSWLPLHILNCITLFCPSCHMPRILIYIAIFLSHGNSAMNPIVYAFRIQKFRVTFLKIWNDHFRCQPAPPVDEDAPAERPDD
The experiment in a line: Displacement of [3H]DPCPX from bovine brain cortical membrane adenosine A1 receptor.

The species named for experiment [3] is Bos taurus. The experiment in a line: Displacement of [3H]CGS 21680 from bovine striatal membrane adenosine A2A receptor at 20 uM. In outline: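 IC50 from five concentrations in triplicate, nonlinear regression; Ki via Cheng–Prusoff from four assays. Single-point values as percent inhibition at 20 μM.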
Background: Loss of bound radioactivity is the signal in a displacement assay; it reports binding, not function.

Experiment [4] concerns the target T3, Adenosine receptor A1 (Bos taurus) (UniProt P28190).
T3 sequence (whole entry): T2 sequence (P28190 whole entry)
The experiment in a line: Displacement of [3H]DPCPX from bovine brain cortical membrane adenosine A1 receptor at 10 uM.

Experiment [5] is filed under the species Bos taurus. Kind of experiment: Displacement of [3H]CGS 21680 from bovine striatal membrane adenosine A2A receptor at 10 uM.
For experiment [6], the target named is T4, Adenosine receptor A3 (Homo sapiens) (UniProt P0DMS8).
T4 sequence (whole entry): T1 sequence (P0DMS8 whole entry)
The experiment in a line: Displacement of [125I]AB-MECA from human cloned adenosine A3 receptor expressed in CHO cells at 1 uM. Format: cell-based. In outline: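 IC50 from five displacer concentrations, each in triplicate, by nonlinear regression; Ki by Cheng–Prusoff. Ki as mean of four separate assays, each in triplicate; single-point values as percent inhibition of specific binding at 1 μM.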

The nature of experiment [7]: Displacement of [3H]CGS 21680 from bovine striatal membrane adenosine A2A receptor. More on the design: species or system Bos taurus.
Experiment [8] addresses T5, Adenosine receptor A1 (Homo sapiens, UniProt P30542).
T5 sequence (P30542 whole entry): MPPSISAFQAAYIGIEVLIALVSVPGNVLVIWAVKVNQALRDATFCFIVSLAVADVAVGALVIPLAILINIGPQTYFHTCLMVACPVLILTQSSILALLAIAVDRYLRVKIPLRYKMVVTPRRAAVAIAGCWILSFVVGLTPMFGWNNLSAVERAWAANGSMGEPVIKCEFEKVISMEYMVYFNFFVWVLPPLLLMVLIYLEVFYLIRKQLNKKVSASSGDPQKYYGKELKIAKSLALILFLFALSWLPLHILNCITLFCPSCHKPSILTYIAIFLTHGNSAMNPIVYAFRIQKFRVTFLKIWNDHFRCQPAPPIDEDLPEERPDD
Kind of experiment: Displacement of [3H]DPCPX from human cloned adenosine A1 receptor expressed in CHO cells. Format: cell-based.

For experiment [9], the target named is T3, Adenosine receptor A1 (Bos taurus). Kind of experiment: Displacement of [3H]DPCPX from bovine brain cortical membrane adenosine A1 receptor at 20 uM. In outline:
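Bovine cerebral cortical membranes; [3H]DPCPX displacement (Kd 0.3 nM). IC50 from five displacer concentrations in triplicate; Ki by Cheng–Prusoff, mean of four assays.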

Experiment [10] deals with T6, Adenosine receptor A1 (Homo sapiens) (UniProt P30542).
T6 sequence (whole entry): T5 sequence (P30542 whole entry)
Kind of experiment: Displacement of [3H]DPCPX from human cloned adenosine A1 receptor expressed in CHO cells at 10 uM. Format: cell-based. Summed up:
(§1)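 CHO cell membranes stably expressing hA1 or hA2A; radioligands [3H]DPCPX (hA1, Kd 3 nM) and [3H]NECA (hA2A, Kd 30 nM). IC50 from five displacer concentrations in triplicate, nonlinear regression; Ki by Cheng–Prusoff; four separate assays. Single-point values as percent inhibition of specific binding at 10 μM.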

In experiment [11] the target is T7, Adenosine receptor A2a (Homo sapiens, UniProt P29274). Kind of experiment: Displacement of [3H]NECA from human cloned adenosine A2A receptor expressed in CHO cells. Format: cell-based.
For experiment [12], the target named is T7, Adenosine receptor A2a. The experiment in a line: Displacement of [3H]NECA from human cloned adenosine A2A receptor expressed in CHO cells at 10 uM. The experiment is classed as cell-based. In outline:
as §1

In ChEMBL document CHEMBL1153402, “Pyrido[2,3-e]-1,2,4-triazolo[4,3-a]pyrazin-1-one as a new scaffold to develop potent and selective human A3 adenosine receptor antagonists. Synthesis, pharmacological evaluation, and ligand-receptor modeling studies” (J Med Chem, 2009) one finds Ki and Activity data, which are given here for 31 molecules.

T7 sequence (P29274 whole entry): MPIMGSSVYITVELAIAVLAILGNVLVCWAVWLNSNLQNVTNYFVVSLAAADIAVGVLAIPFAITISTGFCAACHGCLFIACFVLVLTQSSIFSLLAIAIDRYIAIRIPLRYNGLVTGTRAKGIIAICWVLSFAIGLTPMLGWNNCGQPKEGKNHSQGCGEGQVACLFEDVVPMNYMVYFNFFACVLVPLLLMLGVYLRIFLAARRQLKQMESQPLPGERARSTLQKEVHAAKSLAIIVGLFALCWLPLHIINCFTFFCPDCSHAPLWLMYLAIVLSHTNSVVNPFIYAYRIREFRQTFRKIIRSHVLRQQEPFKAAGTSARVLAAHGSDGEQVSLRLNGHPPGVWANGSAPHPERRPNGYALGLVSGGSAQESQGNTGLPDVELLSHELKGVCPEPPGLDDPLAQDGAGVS

By Ki is commonly meant the dissociation constant of the complex between target and ligand, obtained from inhibition or displacement. On to `CC(=O)Nc1nc2ncccc2n2c(=O)n(-c3ccccc3)nc12`, for which the inhibition constant Ki in experiment [1] amounted to 0.138 µM; in experiment [2], 0.014 µM. The Activity in [3] was 59%.

On to `O=C(c1ccccc1)N(C(=O)c1ccccc1)c1nc2c([N+](=O)[O-])cccc2n2c(=O)n(-c3ccccc3)nc12`, for which the Activity amounted to 39% in experiment [4], 0% in [5] and 27% in [6].

On to `Nc1nc2ncccc2n2c(=O)n(-c3ccccc3)nc12`, for which the Ki in [1] turned out to be 0.656 µM; in experiment [2] it was 0.0031 µM; in experiment [7], 0.0926 µM.

Take `COc1ccc(-n2nc3c(=O)[nH]c4ncccc4n3c2=O)cc1`: the Ki in [1] was determined as 0.0033 µM; in [8], 0.114 µM. Besides, the Activity in experiment [9] is 26%; in experiment [3] it was 0%.

As to `CCOC(=O)c1ccc(-n2nc3c(=O)[nH]c4ncccc4n3c2=O)cc1`, the Activity came to 16% in [9], 0% in experiment [3] and 0% in experiment [6].

Turning to `COc1ccc(-n2nc3c(N)nc4ncccc4n3c2=O)cc1`, the results for the Ki in experiment [1], in [2] and in [7] were 0.158 µM, 1.1 µM and 0.413 µM, respectively.

Consider `O=C(O)c1ccc(-n2nc3c(=O)[nH]c4ncccc4n3c2=O)cc1`, for which the Activity in experiment [9] stood at 30%; in [3], 7%; in experiment [6], 0%.

The molecule `CCCn1c(=O)c2[nH]c(C3CCCC3)nc2n(CCC)c1=O` [1,3-DIPROPYL-8-CYCLOPENTYLXANTHINE [DPCPX]] showed a Ki in experiment [7] of 0.337 µM.

Turning to `O=C(Nc1nc2c([N+](=O)[O-])cccc2n2c(=O)n(-c3ccccc3)nc12)c1ccccc1`, the Activity in experiment [4] stood at 32%; in experiment [5] it was 0%.

With `O=c1n(-c2ccccc2)nc2c(NC3CCCC3)nc3c([N+](=O)[O-])cccc3n12`, in experiment [1], the affinity, expressed as Ki, was 0.116 µM.

`O=c1n(-c2ccccc2)nc2c(NC3CCCCC3)nc3ncccc3n12`: the Ki came to 0.0155 µM in [1], 0.211 µM in experiment [11], 0.00038 µM in [2] and 0.199 µM in [7]. In experiment [10], this molecule returned an Activity of 37%.

On to `COc1ccc(-n2nc3c(NC(C)=O)nc4c([N+](=O)[O-])cccc4n3c2=O)cc1`, for which the Activity turned out to be 0% in experiment [4], 7% in experiment [5] and 36% in experiment [6].

As to `O=C(Cc1ccccc1)Nc1nc2ncccc2n2c(=O)n(-c3ccccc3)nc12`, the Ki in experiment [1] worked out at 0.0117 µM; in experiment [11], 0.208 µM; in [2], 0.00715 µM; in experiment [7] it was 0.414 µM. Also, in experiment [10], the Activity turned out to be 37%.

Consider `CCOC(=O)c1ccc(-n2nc3c(N)nc4ncccc4n3c2=O)cc1`, for which the figures for the Activity in [9], in experiment [3] and in experiment [6] were 39%, 17% and 0%, respectively.

In the case of `O=c1n(-c2ccccc2)nc2c(NC3CCCC3)nc3ncccc3n12`, the Ki is 0.0084 µM in [1], 0.208 µM in experiment [11], 0.00047 µM in [2] and 0.51 µM in experiment [7]. In [10], the Activity is 36%.

Consider `COc1ccc(-n2nc3c(N(C(=O)c4ccccc4)C(=O)c4ccccc4)nc4ncccc4n3c2=O)cc1`, for which the affinity in experiment [1] corresponds to a Ki of 0.00775 µM. The Activity is 0% in experiment [10], 0% in experiment [12], 17% in [9] and 0% in experiment [3].

In the case of `O=C(Nc1nc2ncccc2n2c(=O)n(-c3ccccc3)nc12)c1ccccc1`, the Ki is 0.0703 µM in [1], 2.24 µM in experiment [11], 0.152 µM in experiment [2] and 7.1 µM in experiment [7]. The Activity in [10] is 8%.

Consider `Nc1nc2ncccc2n2c(=O)n(-c3ccc(O)cc3)nc12`, for which the inhibition constant Ki in experiment [1] was 1.34 µM; in experiment [2] it was 0.112 µM; in experiment [7], 0.832 µM.

As for `COc1ccc(-n2nc3c(NC(=O)c4ccccc4)nc4c([N+](=O)[O-])cccc4n3c2=O)cc1`, the Activity in experiment [4] stood at 35%; in experiment [5], 15%.

In [1], `O=c1[nH]c2c([N+](=O)[O-])cccc2n2c(=O)n(-c3ccccc3)nc12` registered a Ki of 0.279 µM.

Molecule `Nc1nc2c([N+](=O)[O-])cccc2n2c(=O)n(-c3ccc(O)cc3)nc12` yielded an Activity in [6] of 45%.

Take `O=c1[nH]c2ncccc2n2c(=O)n(-c3ccc(F)cc3)nc12`: the Ki in [1] is 0.59 µM; in [2], 0.306 µM. Besides, the Activity in [3] stood at 26%.

As to `COc1ccc(-n2nc3c(N(C(=O)c4ccccc4)C(=O)c4ccccc4)nc4c([N+](=O)[O-])cccc4n3c2=O)cc1`, the Activity in experiment [4] is 20%; in [5], 0%.

With `O=c1n(-c2ccccc2)nc2c(NC3CCCCC3)nc3c([N+](=O)[O-])cccc3n12`, the Ki in experiment [1] stood at 0.281 µM.

For `Nc1nc2ncccc2n2c(=O)n(-c3ccc(F)cc3)nc12`, the inhibitory constant (Ki) in experiment [1] turned out to be 0.49 µM; in [2], 0.181 µM; in experiment [7] it was 1.51 µM.

With `CC(=O)Nc1nc2c([N+](=O)[O-])cccc2n2c(=O)n(-c3ccccc3)nc12`, the Activity in experiment [5] was found to be 36%; in experiment [6], 18%.

The molecule `O=c1[nH]c2c([N+](=O)[O-])cccc2n2c(=O)n(-c3ccc(O)cc3)nc12` came in with an Activity in [6] of 21%.

With `O=c1[nH]c2ncccc2n2c(=O)n(-c3ccccc3)nc12`, the results for the Ki in experiment [1] and in experiment [2] were 0.251 µM and 0.145 µM, respectively. Further, the Activity stood at 0% in experiment [12] and 12% in [3].

In experiment [2], `O=c1[nH]c2ncccc2n2c(=O)n(-c3ccc(O)cc3)nc12` gave a Ki of 0.449 µM. The Activity in [3] was 0%; in [6], 32%.

In [1], `COc1ccc(-n2nc3c(NC(C)=O)nc4ncccc4n3c2=O)cc1` displayed a Ki of 0.041 µM. In addition, the Activity in experiment [10] worked out at 48%; in experiment [12], 29%; in [9], 56%; in experiment [3] it was 19%.

Turning to `O=C(c1ccccc1)N(C(=O)c1ccccc1)c1nc2ncccc2n2c(=O)n(-c3ccccc3)nc12`, the Ki came to 0.335 µM in [1] and 0.0707 µM in experiment [2]. For the same molecule, the Activity in experiment [3] was 12%.
